Key:
[1] = target: T1, Sigma non-opioid intracellular receptor 1 (Cavia porcellus, UniProt Q60492); experiment: Displacement of [3H](+)-pentazocine from sigma 1 receptor in guinea pig brain membrane; assay type: cell membranes
How it was run: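 Male guinea pig brain membranes (0.25 mg protein) were incubated with 1.0 nM [3H](+)-pentazocine in 50 mM Tris-HCl (pH 7.4, 25 °C) for 150 min at 37°C. Haloperidol (1.0 µM) defined nonspecific binding. Ten log-spaced test concentrations were used, in water with 0.1% HOAc/1.0% EtOH. Bound radioactivity was collected on PEI-soaked GF/B filters and counted by scintillation.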

[2] = species on record: Cavia porcellus; experiment: Selectivity for sigma 2 receptor over sigma 1 receptor in guinea pig brain membrane; assay type: cell membranes
How it was run: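 Selectivity is the ratio of sigma1 Ki to sigma2 Ki. Sigma1 Ki came from [3H](+)-pentazocine competition and sigma2 Ki from [3H]DTG competition with (+)-pentazocine mask, both in male guinea pig brain membranes.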

[3] = Displacement of [3H]DTG from sigma 2 receptor in guinea pig brain membrane; assay type: cell membranes, Cavia porcellus
How it was run: (§1)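 Male guinea pig brain membranes (0.25 mg protein) were incubated with 3.0 nM [3H]DTG plus 200 nM (+)-pentazocine as sigma1 mask. Buffer was 50 mM Tris-HCl, pH 8.0, and incubation was 120 min at 25 °C. DTG (100 µM) defined nonspecific binding. Ten log-spaced test concentrations were used. Filters were PEI-soaked GF/B, read by scintillation counting. Ki given as mean ± SEM, n = 3–5.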

[4] = Displacement of [3H]DTG from sigma 2 receptor in guinea pig brain membrane at pH 8.0 at 25 degC; assay type: cell membranes, Cavia porcellus; how it was run: as §1
[5] = target: T1, Sigma non-opioid intracellular receptor 1; experiment: Displacement of [3H](+)-pentazocine from sigma 1 receptor in guinea pig brain membrane at pH 8.0 at 25 degC; assay type: cell membranes
How it was run: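 This alternative sigma1 regimen used guinea pig brain membranes with 3.0 nM [3H](+)-pentazocine in pH 8.0 buffer. Incubation was 120 min at 25 °C. Nonspecific binding was defined with 10 µM (+)-pentazocine. Bound ligand was separated by filtration and counted by scintillation.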

T1 sequence (Q60492 whole entry): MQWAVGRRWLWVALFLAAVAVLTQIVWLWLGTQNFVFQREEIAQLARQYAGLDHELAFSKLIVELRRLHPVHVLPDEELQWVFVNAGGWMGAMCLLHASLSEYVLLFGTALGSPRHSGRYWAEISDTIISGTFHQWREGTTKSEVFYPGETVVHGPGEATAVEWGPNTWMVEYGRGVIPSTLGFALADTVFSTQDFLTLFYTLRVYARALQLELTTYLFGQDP

| SMILES | Ki [1] [nM] | Ratio Ki [2] | Ki [3] [nM] | IC50 [4] [nM] | IC50 [5] [nM] |
| --- | --- | --- | --- | --- | --- |
| COc1ccc(CCNCCCCNC(=O)c2cc(Br)cc(OC)c2OC)cc1OC | 880 | 0.2 | 4620 | – | – |
| COc1cc(Br)cc(C(=O)NCCCCN2CCc3cc4c(cc3C2)OCCCO4)c1OC | 1430 | 44 | 32.6 | – | – |
| COc1cc(Br)cc(C(=O)NCCCCN2CCc3cc4c(cc3C2)OCO4)c1OC | 82.2 | 4 | 20.7 | – | – |
| COc1cc2c(cc1OC)CN(CCCCNC(=O)c1cc(Br)cc(OC)c1OC)CC2 | – | – | 2.7 | 3 | 1890 |
| COc1cc(Br)cc(C(=O)NCCCCN2CCc3cc4c(cc3C2)OCCO4)c1OC | 338 | 16 | 21.7 | – | – |

— ChEMBL document CHEMBL1139166, “Synthesis and in vitro evaluation of tetrahydroisoquinolinyl benzamides as ligands for sigma receptors” (Bioorg Med Chem Lett, 2007)
